Experimental data reported in ChEMBL document CHEMBL4373644, “Fungal natural alkaloid schizocommunin activates the aryl hydrocarbon receptor pathway” (Medchemcomm, 2019).

Experiments:
[1] = target: T1, Aryl hydrocarbon receptor (Homo sapiens, UniProt P35869); test: Agonist activity at AhR in human HuH7 cells assessed as effect on GSTA1 expression at 0.5 uM after 24 hrs by qRT-PCR analysis; format: cell-based
T1 sequence (P35869 whole entry): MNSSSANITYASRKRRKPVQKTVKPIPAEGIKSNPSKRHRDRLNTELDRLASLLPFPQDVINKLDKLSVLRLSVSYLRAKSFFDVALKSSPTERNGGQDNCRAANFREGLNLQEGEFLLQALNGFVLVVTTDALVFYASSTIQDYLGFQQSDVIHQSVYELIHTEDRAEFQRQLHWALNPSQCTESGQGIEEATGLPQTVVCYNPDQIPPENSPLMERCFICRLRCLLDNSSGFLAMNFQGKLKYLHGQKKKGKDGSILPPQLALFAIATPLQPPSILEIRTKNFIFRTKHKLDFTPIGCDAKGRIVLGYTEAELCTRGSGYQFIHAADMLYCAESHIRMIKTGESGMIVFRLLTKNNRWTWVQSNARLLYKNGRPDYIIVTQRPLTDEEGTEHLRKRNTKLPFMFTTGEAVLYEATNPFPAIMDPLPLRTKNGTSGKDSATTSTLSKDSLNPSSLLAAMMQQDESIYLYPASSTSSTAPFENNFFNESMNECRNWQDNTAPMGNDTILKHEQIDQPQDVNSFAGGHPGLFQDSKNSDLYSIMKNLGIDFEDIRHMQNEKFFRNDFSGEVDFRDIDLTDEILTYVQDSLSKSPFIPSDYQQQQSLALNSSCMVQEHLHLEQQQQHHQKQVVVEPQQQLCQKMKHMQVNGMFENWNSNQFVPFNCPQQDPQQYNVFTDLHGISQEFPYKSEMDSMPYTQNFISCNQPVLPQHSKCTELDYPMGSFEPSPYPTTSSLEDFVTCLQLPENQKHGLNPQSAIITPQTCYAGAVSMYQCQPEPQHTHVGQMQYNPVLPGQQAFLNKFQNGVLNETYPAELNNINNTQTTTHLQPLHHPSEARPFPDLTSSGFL
Outline: (§1)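 Huh7 hepatoma cells in DMEM with 10% FBS at 37 °C, seeded 2.75 × 10^5 per well the day before. Exposed 24 h to 10 μM or 0.5 μM compound, 0.1% final DMSO, against DMSO-only mock. RT-qPCR with 18S rRNA normalisation; fold change by 2–ΔΔCt relative to mock; n = 5; unpaired two-tailed t-test, p < 0.05.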

[2] = target: T1, Aryl hydrocarbon receptor; test: Agonist activity at AhR in human HuH7 cells after 24 hrs by renilla luciferase reporter gene assay; format: cell-based
Outline: (§2)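 Huh7 cells seeded 20 000 per well, next day co-transfected with XRE-driven firefly luciferase (pGL4.43 luc2P/XRE) and Renilla plasmids by lipofection. A day later treated 24 h at 0.1, 0.5, 5 or 10 μM, 1% final DMSO, then lysed. Luciferase read in technical triplicate; signal normalised to Renilla and to DMSO vehicle.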

[3] = system: Huh-7; test: Cytotoxicity against human HuH7 cells assessed as reduction in metabolic activity after 24 hrs by MTT assay; format: ADME, cell-based; conditions: Huh-7, 24 h
Outline: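 Huh7 cells seeded 10 000 per well, next day given serial dilutions of 0.012–200 μM (2% final DMSO) for 24 h. After a PBS wash, cells incubated 3 h with MTT at 2.5 mg mL–1; crystals dissolved in DMSO, absorbance read at 562 nm and normalised to mock; EC50 from dose–response curve.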

[4] = system: A549; test: Effect on AhR expression in human A549 cells at 0.5 uM after 24 hrs by qRT-PCR analysis; format: ADME, cell-based; conditions: a549, 24 h
Outline: (§3)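 A549 lung carcinoma cells grown at 37 °C in DMEM with 10% FBS, seeded 2.75 × 10^5 per well one day ahead. Treated 24 h with 10 μM or 0.5 μM compound in 0.1% final DMSO; mock was DMSO only. RNA then analysed by RT-qPCR, normalised to 18S rRNA, 2–ΔΔCt fold change vs mock; n = 3; two-tailed unpaired t-test, p < 0.05.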

[5] = system: A549; test: Effect on XAP2 expression in human A549 cells at 0.5 uM after 24 hrs by qRT-PCR analysis; format: ADME, cell-based; conditions: a549, 24 h; outline: as §3
[6] = target: T1, Aryl hydrocarbon receptor; test: Agonist activity at AhR in human A549 cells assessed as increase in CYP1B1 expression at 0.5 uM after 24 hrs by RT-qPCR analysis; format: ADME, cell-based; conditions: a549, 24 h; outline: as §3
[7] = target: T1, Aryl hydrocarbon receptor; test: Agonist activity at AhR in human HuH7 cells assessed as effect on ALDH3A1 expression at 0.5 uM after 24 hrs by q-RT-PCR analysis; format: cell-based; outline: as §1
[8] = system: Huh-7; test: Effect on AhR expression in human HuH7 cells at 0.5 uM after 24 hrs by qRT-PCR analysis; format: ADME, cell-based; conditions: huh-7, 24 h; outline: as §1
[9] = system: Huh-7; test: Effect on XAP2 expression in human HuH7 cells at 0.5 uM after 24 hrs by qRT-PCR analysis; format: ADME, cell-based; conditions: huh-7, 24 h; outline: as §1
[10] = target: T2, CYP1B1 (via AhR) (Homo sapiens, UniProt P35869); test: Agonist activity at AhR in human HuH7 cells assessed as increase in CYP1B1 expression at 0.5 uM after 24 hrs by microarray analysis relative to control; format: ADME, cell-based; conditions: read-out: FC
T2 sequence (P35869 whole entry): T1 sequence (P35869 whole entry)
Outline: (§4)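 Transcriptome screen in Huh7 cells seeded 2.75 × 10^5 per well and treated 24 h with 10 μM or 0.5 μM compound (0.1% final DMSO) or DMSO mock. RNA isolated by column kit and profiled on microarray; expression given as fold change versus mock.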

[11] = target: T1, Aryl hydrocarbon receptor; test: Agonist activity at AhR in human A549 cells assessed as increase in UGT1A expression at 0.5 uM after 24 hrs by RT-qPCR analysis; format: ADME, cell-based; conditions: a549, 24 h; outline: as §3
[12] = target: T1, Aryl hydrocarbon receptor; test: Agonist activity at AhR in human A549 cells assessed as increase in CYP1A1 expression at 0.5 uM after 24 hrs by RT-qPCR analysis; format: ADME, cell-based; conditions: a549, 24 h; outline: as §3
[13] = target: T1, Aryl hydrocarbon receptor; test: Agonist activity at AhR in human HuH7 cells assessed as increase in UGT1A expression at 0.5 uM after 24 hrs by RT-qPCR analysis; format: ADME, cell-based; outline: as §1
[14] = target: T3, CYP1A1 (via AhR) (Homo sapiens, UniProt P35869); test: Agonist activity at AhR in human HuH7 cells assessed as increase in CYP1A1 expression at 0.5 uM after 24 hrs by microarray analysis relative to control; format: ADME, cell-based; conditions: read-out: FC; outline: as §4
T3 sequence (P35869 whole entry): T1 sequence (P35869 whole entry)

[15] = target: T3, CYP1A1 (via AhR); test: Agonist activity at AhR in human HuH7 cells assessed as increase in CYP1A1 expression at 10 uM after 24 hrs by microarray analysis relative to control; format: ADME, cell-based; conditions: read-out: FC; outline: as §4
[16] = target: T1, Aryl hydrocarbon receptor; test: Agonist activity at AhR in human HuH7 cells assessed as effect on GSTA1 expression at 10 uM after 24 hrs by qRT-PCR analysis; format: cell-based; outline: as §1
[17] = target: T4, AhR (aryl hydrocarbon receptor) (Homo sapiens, UniProt P35869); test: Agonist activity at AhR in human HuH7 cells at 10 uM after 24 hrs by renilla luciferase reporter gene assay relative to control; format: cell-based; conditions: read-out: FC; outline: as §2
T4 sequence (P35869 whole entry): T1 sequence (P35869 whole entry)

[18] = target: T1, Aryl hydrocarbon receptor; test: Agonist activity at AhR in human HuH7 cells assessed as increase in UGT1A expression at 10 uM after 24 hrs by RT-qPCR analysis; format: ADME, cell-based; outline: as §1
[19] = target: T1, Aryl hydrocarbon receptor; test: Agonist activity at AhR in human HuH7 cells assessed as increase in CYP1B1 expression at 10 uM after 24 hrs by RT-qPCR analysis; format: ADME, cell-based; outline: as §1
[20] = target: T1, Aryl hydrocarbon receptor; test: Agonist activity at AhR in human A549 cells assessed as increase in UGT1A expression at 10 uM after 24 hrs by RT-qPCR analysis; format: ADME, cell-based; conditions: a549, 24 h; outline: as §3
[21] = target: T2, CYP1B1 (via AhR); test: Agonist activity at AhR in human HuH7 cells assessed as increase in CYP1B1 expression at 10 uM after 24 hrs by microarray analysis relative to control; format: ADME, cell-based; conditions: read-out: FC; outline: as §4
[22] = target: T1, Aryl hydrocarbon receptor; test: Agonist activity at AhR in human HuH7 cells assessed as reduction in ALDH3A1 expression at 10 uM after 24 hrs by q-RT-PCR analysis relative to control; format: cell-based; outline: as §1
[23] = target: T1, Aryl hydrocarbon receptor; test: Agonist activity at AhR in human A549 cells assessed as increase in ALDH3A1 expression at 10 uM after 24 hrs by q-RT-PCR analysis; format: cell-based; conditions: a549, 24 h; outline: as §3

Structure (SMILES): O=C1Nc2ccccc2/C1=C\c1nnc2ccccc2c1Cl
- Activity [1]: Not Active
- Activity [2]: Dose-dependent effect
- EC50 [3]: 9.6 µM
- Activity [4]: Not Active
- Activity [5]: Not Active
- Activity [6]: Active
- Activity [7]: Active
- Activity [8]: Not Active
- Activity [9]: Not Active
- fold induction at 24 h, 0.5 µM [10]: 1.35
- Activity [11]: Active
- Activity [12]: Active
- Activity [13]: Active
- fold induction at 24 h, 0.5 µM [14]: 3.28

Structure (SMILES): O=C1Nc2ccccc2/C1=C/c1nc2ccccc2c(=O)[nH]1
- Activity [2]: Dose-dependent effect
- fold induction at 24 h, 10 µM [15]: 10.5
- Activity [16]: Not Active
- fold induction at 24 h, 10 µM [17]: ≤ 17
- EC50 [3]: 31.3 µM
- Activity [18]: Active
- Activity [19]: Active
- Activity [20]: Active
- fold induction at 24 h, 10 µM [21]: 8.6
- fold change (FC) [22]: 0.65
- Activity [23]: Active
